Screening data (PubChem)
Mdm2 ligase inh = MDM2-luciferase reporter signal enhancers, primary screen, MDM2 E3 ligase inhibitor project, cell-based, luminescence, 1536-well | E3 ubiquitin-protein ligase Mdm2 (Homo sapiens), Q00987 | cell-based MDM2 ubiquitination luciferase reporter, 2 h; 0 = plate control, 100 = twice control, blank-subtracted | signal enhancement, % at 5 µM | hit rate 0.11% among 210,000 | AID 1230, 2008;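 active = signal enhancement of 30% or more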;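 also: luminescence tracks abundance of the self-degrading MDM2-luciferase fusion protein; higher signal means inhibition of MDM2 E3 ligase activity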
Target sequence (Q00987 whole entry, looked up, the tested form may be a part): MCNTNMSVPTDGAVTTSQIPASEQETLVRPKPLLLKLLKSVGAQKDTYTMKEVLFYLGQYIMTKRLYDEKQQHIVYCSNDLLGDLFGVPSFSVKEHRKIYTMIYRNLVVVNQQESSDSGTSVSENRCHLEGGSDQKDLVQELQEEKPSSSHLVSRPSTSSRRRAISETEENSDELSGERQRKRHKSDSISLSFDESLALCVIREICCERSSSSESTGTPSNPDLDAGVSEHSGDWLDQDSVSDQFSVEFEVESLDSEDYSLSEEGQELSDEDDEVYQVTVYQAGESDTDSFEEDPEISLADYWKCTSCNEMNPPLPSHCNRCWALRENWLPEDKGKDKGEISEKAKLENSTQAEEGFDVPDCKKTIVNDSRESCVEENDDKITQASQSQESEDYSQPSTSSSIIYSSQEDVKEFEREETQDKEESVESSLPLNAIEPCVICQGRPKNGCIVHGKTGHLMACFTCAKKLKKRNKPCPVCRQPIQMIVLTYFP
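system = mammalian cells stably expressing self-ubiquitinating, self-degrading MDM2 E3–luciferase fusion | quantity = 2000 cells per well seeded | incubation = 4 h cell settling then 2 h compound exposure, 37 °C | signal = SteadyLite luminescence, 15 min reagent step | benchmarks = plate control and blank wells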
L929 necroptosis = inhibitors of zVAD-triggered necroptosis, primary screen, L929 cells | viability rescue, % at 10 µM | hit rate 0.38% among 220,000 | AID 1377, 2008 | L929 zVAD necroptosis rescue, ATP luminescence, 24 h; with zVAD 60 µM;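 active = activation, scaled between plate controls, above about 75%, limit read from the data; inactive = activation under that limit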;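 also: 0% = zVAD with DMSO and 100% = DMSO alone without zVAD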
Dynein cargo inh = inhibitors of GR-EGFP nuclear translocation, primary screen, dynein cargo transport inhibitor project, imaging, high-content, 3617.4 mouse cells; z-score, hits read low; test concentration mostly 20 µM; stimulated with dexamethasone, 1 µM; stronger effect = lower value; hit rate 0.47% among 220,000;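 active = plate z-score of nuclear minus cytoplasmic receptor signal below a set negative limit, without overly bright fluorescence or cell loss, cut at about -3.5 in these data, passing the limit was not always enough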;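 also: z-score of nuclear minus cytoplasmic ring GR-EGFP intensity difference per well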
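Also added: dexamethasone, 1.0 µM final. Medium: tet-free, stripped-serum medium. Detection: fixed, Hoechst-stained cells imaged at 10x for EGFP. Read-out: nuclear-to-cytoplasmic GR-EGFP distribution per well. Times: induction 48 h, compound 1 h, agonist 30 min.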
B2AR ag = beta2AR agonists driving receptor internalization, primary screen, cell-based, FAP fluorogen, flow cytometry | Am2.2-beta2AR cells | response, % (test concentration not listed) | hit rate 0.43% among 340,000;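 active = response above a set limit, near 3 SD of response in nonfluorescent compounds, cut at about 42% in these data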
TNF necrop inh = inhibitors of TNF-alpha triggered necroptosis, primary screen, cell-based, Jurkat FADD-/-, single concentration | hit rate 0.068% among 220,000 | Jurkat FADD-/- TNF necroptosis rescue, ATP luminescence, 24 h; 0 = TNF only, 100 = no-TNF cells | AID 463075, 2010 | activation (protection from cell death), % at 10 µM;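 active = activation, meaning protection from cell death, of at least 50% relative to plate controls; inactive = activation below 50%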;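 also: necroptosis triggered by 40 ng/mL TNF-alpha added together with compound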
Dynein inh conf = dynein cargo transport inhibitors, GR-EGFP translocation, confirmation, imaging, high-content imaging, GR-EGFP cells; 3617.4 GR-EGFP nuclear translocation imaging, dexamethasone-induced; AID 463116, 2010; calls only at 20 µM; shares compounds with Dynein cargo inh; hit rate 69% among 1,000;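 active = inhibition of receptor movement into the nucleus at or above a set limit in both runs, with normal cell brightness and cell count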;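 also: dexamethasone at 1 µM final in well for 30 min; nuclear minus cytoplasmic GR-EGFP mean intensity difference in channel 2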
* hit, by the source's call. Most compounds without a hit are left out; they make up all but 0.97% or so of the library.

For Cn1nc([N+](=O)[O-])c(C(C#N)c2nc3ccccc3n2C)c(Cl)c1=O (stereo unspecified) the results were Mdm2 ligase inh -3, L929 necroptosis 2, Dynein cargo inh -3.6*, B2AR ag 1, TNF necrop inh -1 and Dynein inh conf inactive.
`O=C(c1ccco1)N(Cc1cccc(Br)c1)C1CCS(=O)(=O)C1` (stereo unspecified) gave B2AR ag -7.
Screening O=C(Nc1cccnc1)c1ccc(S(=O)(=O)c2ccc(Cl)cc2)cc1 returned Mdm2 ligase inh -5, L929 necroptosis 1, Dynein cargo inh -0.33, B2AR ag -4 and TNF necrop inh 4.
For COc1ccc(C(c2c(C)[nH]n(C(N)=S)c2=O)C(C#N)C#N)cc1 (stereo unspecified) the results were Mdm2 ligase inh -3, L929 necroptosis 0, Dynein cargo inh -4.1*, B2AR ag 8, TNF necrop inh -9 and Dynein inh conf active.
`N#Cc1ccc(/C=C/C(=O)c2cccnc2)cc1` gave Mdm2 ligase inh 2, L929 necroptosis -1, Dynein cargo inh -5*, B2AR ag 1, TNF necrop inh -7 and Dynein inh conf active.
Cc1ccc(S(=O)(=O)/N=C2\C=C(NS(=O)(=O)c3ccccc3)C(=O)c3ccccc32)c(C)c1 was read as B2AR ag 5.
`Cc1ccc(S(=O)(=O)NC2OC(=O)C(Cl)=C2Cl)cc1` (stereo unspecified) gave Mdm2 ligase inh -13, L929 necroptosis 1, Dynein cargo inh -3.6*, B2AR ag 9, TNF necrop inh -5 and Dynein inh conf inactive.
Screening CC(C)CC(=O)/C=C/n1c(=S)oc2ccccc21 returned Mdm2 ligase inh 58*, L929 necroptosis 0, Dynein cargo inh -4*, B2AR ag 49*, TNF necrop inh -6 and Dynein inh conf active.
Screening COc1ccc(C(=O)/C=C/C(=O)N(Cc2ccccc2OC)C(C(=O)NC2CCCCC2)c2ccncc2)c(O)c1 (stereo unspecified) returned Mdm2 ligase inh 6, L929 necroptosis 1, Dynein cargo inh -0.51, B2AR ag 1 and TNF necrop inh 4.
`CC(=O)c1ccc(-n2ccnc2)cc1` gave Mdm2 ligase inh -12, L929 necroptosis 0, Dynein cargo inh 0.36, B2AR ag 7 and TNF necrop inh 2.
Screening CNC(=O)Cn1ncc2c3ccccc3n(C)c2c1=O returned B2AR ag -4.
Screening O=C(/C=C/c1cn(CC(O)CN2CCOCC2)c2ccccc12)c1cccs1 (stereo unspecified) returned Mdm2 ligase inh -17, L929 necroptosis -1, Dynein cargo inh 0.65 and TNF necrop inh 2.
`Cc1ccnc(SCc2cc(=O)c(OC(=O)c3cc([N+](=O)[O-])ccc3Cl)co2)n1` gave Mdm2 ligase inh -12, L929 necroptosis 0, Dynein cargo inh -4.7*, B2AR ag 0, TNF necrop inh -4 and Dynein inh conf active.
`CC(=O)/C(=C/c1ccccc1)C(=O)Nc1ccccc1C` gave Mdm2 ligase inh -7, L929 necroptosis -1, Dynein cargo inh -6.7*, B2AR ag 43*, TNF necrop inh -5 and Dynein inh conf active.
For COc1cc(/C=C/C(=O)c2ccc(F)cc2)cc(OC)c1OC the results were Mdm2 ligase inh -11, L929 necroptosis 0, Dynein cargo inh -4.7*, B2AR ag 3, TNF necrop inh -10 and Dynein inh conf active.
Screening CCCCCNC(=O)C(C#N)c1nc2ccccc2nc1N1CC(C)OC(C)C1 (stereo unspecified) returned L929 necroptosis -1, Dynein cargo inh -0.0029 and TNF necrop inh -2.
For O=C(CCS(=O)(=O)c1ccc2c(c1)NC(=O)CS2)NCc1cccs1 the results were B2AR ag -60.
CC(C)(c1ccccc1)c1ccc(OCC(O)CNC2CCN(Cc3ccccc3)CC2)cc1 (stereo unspecified) was read as Mdm2 ligase inh -2, L929 necroptosis -4, Dynein cargo inh -5*, B2AR ag 23, TNF necrop inh -16 and Dynein inh conf inactive.
